Data published in article PMC7004521 (Cancer Science, 2019).

Experiment: Adverse events suspected to be study drug related, phase 1 study
Assay type: in vivo, human
Conditions: drug-related
Procedure, shortened: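 Adult patients with advanced solid tumours and confirmed MET dysregulation took oral capsules twice daily from 100 up to 600 mg in escalation, or 400 mg bid tablets, in 28-day cycles. Expansion was 600 mg bid capsules, with a switch to 400 mg bid tablets allowed. Patients were included if they had ≥1 dose and ≥1 valid post-baseline safety assessment. Events were graded by CTCAE v4.0.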

CNC(=O)c1ccc(-c2cnc3ncc(Cc4ccc5ncccc5c4)n3n2)cc1F [capmatinib]
0 n (%): Hypoalbuminemia, grade 3/4 (escalation 600 mg bid n=8) | Hypophagia, all grades (escalation 600 mg bid n=8) | Hypophagia, grade 3/4 (escalation 600 mg bid n=8) | Lipase increased, all grades (escalation 600 mg bid n=8) | Lipase increased, grade 3/4 (escalation 600 mg bid n=8) | Maculo‐papular rash, all grades (escalation 600 mg bid n=8) | Maculo‐papular rash, grade 3/4 (escalation 600 mg bid n=8) | Myalgia, all grades (escalation 600 mg bid n=8) | Myalgia, grade 3/4 (escalation 600 mg bid n=8) | Nausea, grade 3/4 (escalation 600 mg bid n=8) | Odynophagia, all grades (escalation 600 mg bid n=8) | Odynophagia, grade 3/4 (escalation 600 mg bid n=8) | Peripheral edema, grade 3/4 (escalation 600 mg bid n=8) | Pyrexia, all grades (escalation 600 mg bid n=8) | Pyrexia, grade 3/4 (escalation 600 mg bid n=8) | Stomatitis, grade 3/4 (escalation 600 mg bid n=8) | Thrombocytopenia, all grades (escalation 600 mg bid n=8) | Thrombocytopenia, grade 3/4 (escalation 600 mg bid n=8) | Total protein decreased, grade 3/4 (escalation 600 mg bid n=8) | Upper abdominal pain, all grades (escalation 600 mg bid n=8) | Upper abdominal pain, grade 3/4 (escalation 600 mg bid n=8) | Vomiting, grade 3/4 (escalation 600 mg bid n=8) | ALT increased, all grades (escalation 100-350 mg bid n=16) | ALT increased, grade 3/4 (escalation 100-350 mg bid n=16) | Asthenia, grade 3/4 (escalation 100-350 mg bid n=16) | Blood creatinine increased, grade 3/4 (escalation 100-350 mg bid n=16) | Constipation, grade 3/4 (escalation 100-350 mg bid n=16) | Diarrhea, grade 3/4 (escalation 100-350 mg bid n=16) | Dizziness, all grades (escalation 100-350 mg bid n=16) | Dizziness, grade 3/4 (escalation 100-350 mg bid n=16) | Dyspepsia, all grades (escalation 100-350 mg bid n=16) | Dyspepsia, grade 3/4 (escalation 100-350 mg bid n=16) | Headache, grade 3/4 (escalation 100-350 mg bid n=16) | Maculo‐papular rash, all grades (escalation 100-350 mg bid n=16) | Maculo‐papular rash, grade 3/4 (escalation 100-350 mg bid n=16) | Myalgia, grade 3/4 (escalation 100-350 mg bid n=16) | Nausea, grade 3/4 (escalation 100-350 mg bid n=16) | Odynophagia, grade 3/4 (escalation 100-350 mg bid n=16) | Pyrexia, grade 3/4 (escalation 100-350 mg bid n=16) | Stomatitis, all grades (escalation 100-350 mg bid n=16) | Stomatitis, grade 3/4 (escalation 100-350 mg bid n=16) | Thrombocytopenia, grade 3/4 (escalation 100-350 mg bid n=16) | Total protein decreased, grade 3/4 (escalation 100-350 mg bid n=16) | Upper abdominal pain, grade 3/4 (escalation 100-350 mg bid n=16) | Vomiting, grade 3/4 (escalation 100-350 mg bid n=16) | ALT increased, all grades (expansion RP2D HCC n=11) | ALT increased, grade 3/4 (expansion RP2D HCC n=11) | Amylase increased, all grades (expansion RP2D HCC n=11) | Amylase increased, grade 3/4 (expansion RP2D HCC n=11) | Asthenia, grade 3/4 (expansion RP2D HCC n=11) | Blood bilirubin increased, all grades (expansion RP2D HCC n=11) | Blood bilirubin increased, grade 3/4 (expansion RP2D HCC n=11) | Constipation, all grades (expansion RP2D HCC n=11) | Constipation, grade 3/4 (expansion RP2D HCC n=11) | Decreased appetite, grade 3/4 (expansion RP2D HCC n=11) | Diarrhea, grade 3/4 (expansion RP2D HCC n=11) | Dizziness, grade 3/4 (expansion RP2D HCC n=11) | Dyspepsia, all grades (expansion RP2D HCC n=11) | Dyspepsia, grade 3/4 (expansion RP2D HCC n=11) | Fatigue, grade 3/4 (expansion RP2D HCC n=11) | Headache, all grades (expansion RP2D HCC n=11) | Headache, grade 3/4 (expansion RP2D HCC n=11) | Hypoalbuminemia, all grades (expansion RP2D HCC n=11) | Hypoalbuminemia, grade 3/4 (expansion RP2D HCC n=11) | Localized edema, all grades (expansion RP2D HCC n=11) | Localized edema, grade 3/4 (expansion RP2D HCC n=11) | Maculo‐papular rash, all grades (expansion RP2D HCC n=11) | Maculo‐papular rash, grade 3/4 (expansion RP2D HCC n=11) | Myalgia, all grades (expansion RP2D HCC n=11) | Myalgia, grade 3/4 (expansion RP2D HCC n=11) | Odynophagia, all grades (expansion RP2D HCC n=11) | Odynophagia, grade 3/4 (expansion RP2D HCC n=11)
1 (6) n (%): AST increased, all grades (escalation 100-350 mg bid n=16) | Amylase increased, grade 3/4 (escalation 100-350 mg bid n=16) | Blood bilirubin increased, grade 3/4 (escalation 100-350 mg bid n=16) | Decreased appetite, grade 3/4 (escalation 100-350 mg bid n=16) | Headache, all grades (escalation 100-350 mg bid n=16) | Hypoalbuminemia, grade 3/4 (escalation 100-350 mg bid n=16) | Lipase increased, all grades (escalation 100-350 mg bid n=16) | Lipase increased, grade 3/4 (escalation 100-350 mg bid n=16) | Odynophagia, all grades (escalation 100-350 mg bid n=16) | Peripheral edema, grade 3/4 (escalation 100-350 mg bid n=16) | Pyrexia, all grades (escalation 100-350 mg bid n=16) | Thrombocytopenia, all grades (escalation 100-350 mg bid n=16) | Total protein decreased, all grades (escalation 100-350 mg bid n=16) | Upper abdominal pain, all grades (escalation 100-350 mg bid n=16)
4 (25) n (%): Asthenia, all grades (escalation 100-350 mg bid n=16) | Vomiting, all grades (escalation 100-350 mg bid n=16)
5 (31) n (%): Decreased appetite, all grades (escalation 100-350 mg bid n=16)
3 (19) n (%): Blood bilirubin increased, all grades (escalation 100-350 mg bid n=16) | Fatigue, all grades (escalation 100-350 mg bid n=16) | Hypoalbuminemia, all grades (escalation 100-350 mg bid n=16) | Nausea, all grades (escalation 100-350 mg bid n=16) | Peripheral edema, all grades (escalation 100-350 mg bid n=16)
1 (9) n (%): AST increased, all grades (expansion RP2D HCC n=11) | AST increased, grade 3/4 (expansion RP2D HCC n=11) | Asthenia, all grades (expansion RP2D HCC n=11) | Blood creatinine increased, all grades (expansion RP2D HCC n=11) | Blood creatinine increased, grade 3/4 (expansion RP2D HCC n=11) | Dizziness, all grades (expansion RP2D HCC n=11) | Nausea, grade 3/4 (expansion RP2D HCC n=11)
2 (18) n (%): Decreased appetite, all grades (expansion RP2D HCC n=11) | Lipase increased, all grades (expansion RP2D HCC n=11) | Lipase increased, grade 3/4 (expansion RP2D HCC n=11)
1 (13) n (%): Peripheral edema, all grades (escalation 600 mg bid n=8) | Stomatitis, all grades (escalation 600 mg bid n=8) | Total protein decreased, all grades (escalation 600 mg bid n=8)
4 (36) n (%): Diarrhea, all grades (expansion RP2D HCC n=11)
5 (46) n (%): Nausea, all grades (expansion RP2D HCC n=11)
3 (27) n (%): Fatigue, all grades (expansion RP2D HCC n=11)
3 (38) n (%): Nausea, all grades (escalation 600 mg bid n=8) | Vomiting, all grades (escalation 600 mg bid n=8)
2 (13) n (%): Amylase increased, all grades (escalation 100-350 mg bid n=16) | Blood creatinine increased, all grades (escalation 100-350 mg bid n=16) | Constipation, all grades (escalation 100-350 mg bid n=16) | Diarrhea, all grades (escalation 100-350 mg bid n=16) | Fatigue, grade 3/4 (escalation 100-350 mg bid n=16) | Hypophagia, all grades (escalation 100-350 mg bid n=16) | Hypophagia, grade 3/4 (escalation 100-350 mg bid n=16) | Myalgia, all grades (escalation 100-350 mg bid n=16)
